Screens as filed in PubChem.
Yeast lifespan up – yeast lifespan extension; inhibition of the nicotinamide effect, % at 10 µM; AID 775; 130,000 tested, 0.68% active; S. cerevisiae growth with nicotinamide, OD615; deaD strain in restrictive glucose medium;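 active = inhibition above a set limit, placed 3 SD over the median of all compounds, cut at about 26% in these data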
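assay system = DeaD-strain S. cerevisiae | measured by = absorbance at 615 nm | probe or stimulus = nicotinamide 1.5 mM | buffer or medium = CSMM-D glucose medium, restrictive | times = 48 h at 30 °C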
Insulin prom inh – TRM-6 insulin promoter activity inhibition; TRM-6 cells, insulin promoter-eGFP reporter, imaging; reporter expression induced with tamoxifen; inhibition, % at 2 µM; 130,000 tested, 0.9% active; AID 1273;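 active = inhibition above the mean plus 3 SD, with well images judged a real hit on visual review, cut at about 60% in these data, passing the limit was not always enough; inconclusive = inhibition over the cutoff but images rejected on review; inactive = inhibition not above the cutoff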
Yeast growth inh – chemicals that inhibit yeast BB579 growth in restrictive medium (lifespan-shortening candidates). S. cerevisiae BB579 growth, OD615, 48 h. inhibition, % at 10 µM. 140,000 tested, 0.51% active. AID 804;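 active = inhibition above a set limit, 3 SD over the mean compound inhibition, cut at about 44% in these data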
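controls = amphotericin B 10 µg/mL, positive | assay system = DeaD yeast strain BB579 | schedule = 48 h compound exposure at 30 °C after 4 h preincubation | detection = OD615 turbidity measurement | medium = restrictive CSMM-D medium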
RAM network inh – yeast RAM network inhibition | inhibition, % at 50 µM | AID 868 | 190,000 tested, 1.8% active | S. cerevisiae dse1pr::URA3 reporter, 5-FOA growth OD615, 2 d; analog-sensitive cbk1-as2 kinase mutant strain;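 active = inhibition above a set limit, 3 SD over mean compound inhibition, cut at about 8.4% in these data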;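 note: inhibition rescues growth on 5-FOA so higher OD means more RAM inhibition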
Efa HMGR inh – blocks class II HMG-CoA reductase of Enterococcus faecalis; purified E. faecalis HMGR, NADPH absorbance 340 nm kinetic; inhibition, % at 10 µM; 190,000 tested, 0.41% active;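 active = inhibition above a set limit, the median over all tested compounds plus 3 SD, cut at about 9.5% in these data; inconclusive = no clear call, values can overlap the other calls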;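 note: enzyme runs in reverse so mevalonate oxidation gives rising NADPH absorbance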
Large screens that a line does not name were inactive. Hits are enriched below; roughly 3.7% of the tested compounds scored in any of these assays.

Cc1ccccc1NC(=O)/C=C1\SC(=O)NC1=O	none (no result: Yeast lifespan up, Yeast growth inh)
CCOC(=O)c1cc(=O)c2c([N+](=O)[O-])ccc(OC)c2o1	none (no result: Insulin prom inh)
O=S(=O)(NCCSCc1c(Cl)cccc1Cl)c1ccc2c(c1)OCCO2	RAM network inh 8.8
COc1ccc(COc2cc(-c3cccc(OC)c3)nc3ccc(NC(=O)c4ccc(Cl)cc4)cc23)cc1	RAM network inh 8.4
Cc1ccc(C(Sc2ccccc2)C(Cn2cncn2)C(=O)c2ccccc2)cc1 (stereo not given)	none
CC(C)Cn1c(N)c(C(=O)COC(=O)C2CC(=O)N(Cc3ccccc3Cl)C2)c(=O)n(C)c1=O (stereo not given)	none (no result: Yeast lifespan up, Yeast growth inh)
Cc1ccc(NC(=O)C2(c3cccs3)CCOCC2)cc1C	none
O=C(NCc1ccco1)c1cc([N+](=O)[O-])cc([N+](=O)[O-])c1	Insulin prom inh 67
O=C1CCC([N+](=O)[O-])C(c2ccc(Cl)cc2Cl)N1 (stereo not given)	none
O=C(Oc1csc(=S)n1C(=O)c1ccccc1)c1ccccc1	Yeast growth inh 49
Cc1ccc(OCC(=O)NN=C2c3ccccc3-c3ccccc32)cc1	none (no result: Insulin prom inh)
C/C(=N/NC(=O)c1ccoc1C)c1ccc(NC(=O)c2ccncc2)cc1	none
CN(c1cccc(NC(=O)COc2ccc(Cl)cc2Cl)c1)S(C)(=O)=O	RAM network inh 8.8 (no result: Yeast lifespan up)
O=C(CCN1C(=O)/C(=C/c2ccc(F)cc2)SC1=S)NNC(=O)c1cccnc1	none (no result: Insulin prom inh)
Brc1cccc2sc(N3CCCC3)nc12	none (no result: Yeast lifespan up, Yeast growth inh)
O=C1C(Cl)=C(Nc2ccccc2)C(=O)c2ccccc21	none
CC(=O)N1C(=O)/C(=C2\SC(=S)N(NS(=O)(=O)c3ccc(C)cc3)C2=O)c2ccccc21	RAM network inh 11 (no result: Yeast lifespan up, Insulin prom inh, Yeast growth inh)
COc1ccc(/C=N/NC(=O)c2cccc(OC(F)(F)C(F)F)c2)cc1O	none
CCOc1ccccc1NC(=O)Cn1c(=O)n(-c2ccccc2)c(=O)c2oc3ccccc3c21	none (no result: Insulin prom inh)
CN(C)C(=O)c1ccc(NC(=O)c2ccccc2Sc2ccccc2C#N)cc1	none
COc1cc(Cl)c(C)cc1NC(=O)CCCn1c(=O)oc2ccccc21	none
O=c1oc2ccccc2cc1-c1cn2ccccc2n1	none (no result: Yeast lifespan up, Insulin prom inh, Yeast growth inh)
CC(C)c1ccc(C(N)=S)cc1	none (no result: Yeast lifespan up, Yeast growth inh)
N/C(Cc1ccc(Cl)c(Cl)c1)=N\OC(=O)c1cccs1	Yeast growth inh 66
Cc1ccc(N=Nc2ccc(O)c3ncccc23)cc1	Yeast growth inh 55.4
O=C(N/N=C/c1sc(N2CCOCC2)nc1-c1ccccc1)c1ccccc1Cl	none (no result: Yeast lifespan up, Yeast growth inh)
Cc1cc(NC(=O)COc2ccc(Cl)cc2Cl)n(-c2ccccc2)n1	RAM network inh 8.6
CCOC(=O)CSc1nc2cc(C)ccc2cc1C#N	Insulin prom inh inconclusive
Cc1ccc2nc(SC(C)C(=O)N3CCOCC3)[nH]c2c1 (stereo not given)	none (no result: Yeast lifespan up, Insulin prom inh, Yeast growth inh)
CCCOc1cccc(NC(=O)OC2CCN(C)CC2)c1	none
COc1cc(CN2CCNC(=O)C2CC(=O)O)cc(OC)c1 (stereo not given)	none (no result: Yeast lifespan up, Yeast growth inh)
COc1cc(/C=C/C(=O)c2c(O)cc(C)oc2=O)cc(OC)c1O	Yeast lifespan up 56
CCOc1ccc(NC(=O)CC2C(=O)N(c3cccc(OC)c3)C(=O)N2C(C)C)cc1 (stereo not given)	none (no result: Yeast lifespan up, Insulin prom inh, Yeast growth inh)
O=C(NCc1cccnc1)c1nn2cccnc2c1Cl	none (no result: Yeast lifespan up, Insulin prom inh, Yeast growth inh)
Cn1c(NCc2ccccc2)nc2c1c(=O)n(Cc1ccc(Br)cc1)c(=O)n2C	none (no result: Insulin prom inh)
COc1cc([N+](=O)[O-])cc2cc(C(=O)N3CCN=C3c3ccccc3)c(=O)oc12	RAM network inh 8.9 (no result: Yeast lifespan up, Yeast growth inh)
O=C(NCCNCCO)c1c(O)c2cccc3c2n(c1=O)CCC3	Yeast lifespan up 33
Cc1ccc(S(=O)(=O)N(CC(=O)Nc2cccc(N(C)S(C)(=O)=O)c2)c2ccc(Cl)c(Cl)c2)cc1	none
Cc1ccc(SC(c2ccc(C)cc2)C(Cn2cncn2)C(=O)c2ccccc2)cc1 (stereo not given)	RAM network inh 11
CC(=O)n1nc(-c2ccc(Cl)cc2)nc1NCc1ccco1	none
O=C(N/N=C/c1ccccc1C(=O)O)c1cc(-c2ccc3c4c(cccc24)CC3)n[nH]1	Efa HMGR inh 12.7 (no result: Yeast lifespan up, Yeast growth inh)
Cc1ccc(O)c(-c2cc(-c3ccccc3[N+](=O)[O-])[nH]n2)c1	none
CC(C)(C)c1ccccc1OCCCCCn1ccnc1	none (no result: Yeast lifespan up, Yeast growth inh)
COc1ccc(S(=O)(=O)c2ccc(OCC3CO3)cc2)cc1 (stereo not given)	none (no result: Yeast lifespan up, Insulin prom inh, Yeast growth inh)
COc1ccc(CNC(=O)c2c(O)c3cccc4c3n(c2=O)CCC4)cc1	Yeast lifespan up 34
COc1cccc(OC)c1OCCNC(C)(C)C	none (no result: Insulin prom inh)
CC(C)c1nnc(NC(=O)c2c(O)c3cccc4c3n(c2=O)CCC4)s1	Yeast lifespan up 40 (no result: Insulin prom inh)
O=c1[nH]c2ccccc2nc1Cc1ccccc1	Yeast lifespan up 43 (no result: Insulin prom inh)
CCc1ccc(C(=O)COC(=O)c2cc([N+](=O)[O-])ccc2NCCO)cc1	RAM network inh 10
C=C(C)COc1ccc(-c2n[nH]c(C)c2Oc2ccccc2OC)c(O)c1	none
Cn1c(=O)oc2cc(S(=O)(=O)N3CCN(c4ccc(F)cc4)CC3)ccc21	Insulin prom inh 70
COc1ccc(-n2nnc3c(=O)n(CC(=O)Nc4cc(C)on4)cnc32)cc1OC	none (no result: Yeast lifespan up, Yeast growth inh)
C=CCn1c2ccccc2n2nc(C)c(=O)nc12	Insulin prom inh 81 (no result: Yeast lifespan up)
CCOC(=O)CSc1nc(-c2ccccc2)nc2c1oc1ccccc12	none
CCOc1ccc2nc(SCC)[nH]c2c1	Insulin prom inh 86
CCOC(=O)CSc1nc2cc(OC)ccc2cc1C#N	Insulin prom inh 93.8
COc1cc(OC)c(NC(=O)CCCn2c(=O)oc3ccccc32)cc1Cl	RAM network inh 11
COc1ccc2c(=O)c3c(=O)n(Cc4ccco4)c(-c4ccco4)nc3oc2c1	Yeast lifespan up 75
CSc1nc2ccccc2cc1/C=C(\C#N)c1ccccc1	none
CN(C)S(=O)(=O)c1ccc(Cl)c(NC(=O)CSc2nc3c(cc2C#N)C(=O)CC(C)(C)C3)c1	RAM network inh 9.1
COc1ccc(O)c(-c2cc(C(F)(F)C(F)F)nc(-c3ccccc3)n2)c1	RAM network inh 9.1
C=CCNC1=C(Cl)C(=O)c2ccccc2C1=O	Yeast growth inh 60
O=S(=O)(N/N=C\c1ccc(-c2ccccc2Cl)o1)c1ccccc1	RAM network inh 10.1 (no result: Yeast lifespan up)
Cc1cccc(NC(=O)c2c(O)c3cccc4c3n(c2=O)CCC4)n1	Yeast lifespan up 74
COc1ccccc1CN1C(=O)[C@@H]2C(CCC(N)=O)NC3(C(=O)Nc4c3ccc(Cl)c4C)[C@@H]2C1=O (stereo not given in full)	Insulin prom inh 71.4
